Among the data in ChEMBL document CHEMBL1221364 (Bioorg Med Chem, 2010) are Selectivity Index, Ki and EC50 values, retold here.

The structures appear in SMILES notation.

One experiment is filed under the species Sus scrofa. Briefly: Selectivity ratio of Ki for pig D2-like receptor to Ki for pig D1-like receptor. In short, it runs like this:
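Porcine striatal membranes (P2 pellet, washed in 50 mM Tris pH 7.4), 75 µg protein per tube in 50 mM Hepes, 4 mM MgCl2, pH 7.4. D1-like sites were labelled with 1 nM [3H]SCH-23390. D2-like sites were labelled with 0.15 nM [3H]spiperone plus 50 nM ketanserin. Nonspecific binding was defined with 5 µM butaclamol. Incubation was 37 °C for 30 min, then filtration and scintillation counting. Ki was derived by Cheng-Prusoff and D2/D1 Ki compared.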

The nature of experiment [1]: Displacement of [3H]spiperone from D2 like receptor in pig striatal tissue by topcount scintillation counting. Format: tissue-based, Sus scrofa, Striatum. Summed up: (§1)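 Porcine striatal membranes (P2 pellet, washed in 50 mM Tris pH 7.4), 75 µg protein per tube in 50 mM Hepes, 4 mM MgCl2, pH 7.4. Nonspecific binding was defined with 5 µM butaclamol. Incubation was 37 °C for 30 min, then filtration and scintillation counting. Ki was derived by Cheng-Prusoff and D2/D1 Ki compared.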
For orientation: In a radioligand displacement assay an active substance lowers the binding of a labelled ligand.

The nature of experiment [2]: Displacement of [3H]SCH23390 from D1 like receptor in pig striatal tissue by topcount scintillation counting. The experiment is classed as tissue-based, Sus scrofa, Striatum. In short, it runs like this:
as §1

Experiment [3] addresses T1, D(1A) dopamine receptor (Homo sapiens, UniProt P21728). Briefly: Agonist activity at human D1 receptor assessed as cAMP accumulation. The experiment is classed as functional. For orientation: cAMP levels reflect the balance of adenylyl cyclase and phosphodiesterase activity.
The target in experiment [4] is T2, Alpha-2A adrenergic receptor (Homo sapiens, UniProt P08913).
T2 sequence (P08913 whole entry): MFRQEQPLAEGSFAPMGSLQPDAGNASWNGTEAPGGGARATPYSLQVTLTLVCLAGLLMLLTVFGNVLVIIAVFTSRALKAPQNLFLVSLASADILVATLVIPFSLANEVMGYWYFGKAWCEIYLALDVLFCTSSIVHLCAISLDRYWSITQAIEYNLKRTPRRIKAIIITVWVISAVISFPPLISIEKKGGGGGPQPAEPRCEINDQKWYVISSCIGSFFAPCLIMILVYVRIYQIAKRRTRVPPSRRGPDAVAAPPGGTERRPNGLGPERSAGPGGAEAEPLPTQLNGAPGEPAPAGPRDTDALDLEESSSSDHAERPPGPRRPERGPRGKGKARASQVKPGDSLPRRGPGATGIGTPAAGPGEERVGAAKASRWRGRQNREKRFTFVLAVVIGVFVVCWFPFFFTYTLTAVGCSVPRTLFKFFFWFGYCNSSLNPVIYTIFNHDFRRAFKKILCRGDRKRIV
As to the kind of experiment: Binding affinity to adrenergic alpha2A receptor.

Experiment [5] addresses T3, 5-hydroxytryptamine receptor 3A (Homo sapiens, UniProt P46098).
T3 sequence (P46098 whole entry): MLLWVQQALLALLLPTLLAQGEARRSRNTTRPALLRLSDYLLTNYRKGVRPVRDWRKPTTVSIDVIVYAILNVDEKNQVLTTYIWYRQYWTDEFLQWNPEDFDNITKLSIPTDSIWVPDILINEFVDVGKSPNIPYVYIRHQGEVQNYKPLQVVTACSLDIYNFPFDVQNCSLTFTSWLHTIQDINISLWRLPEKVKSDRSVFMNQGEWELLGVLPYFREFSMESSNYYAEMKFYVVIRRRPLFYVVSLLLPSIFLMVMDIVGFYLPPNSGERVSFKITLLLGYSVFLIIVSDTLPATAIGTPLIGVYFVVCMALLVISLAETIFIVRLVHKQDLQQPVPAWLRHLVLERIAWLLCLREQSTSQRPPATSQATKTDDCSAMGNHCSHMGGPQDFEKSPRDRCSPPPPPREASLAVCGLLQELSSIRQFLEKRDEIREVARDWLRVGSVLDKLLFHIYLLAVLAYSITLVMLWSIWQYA
As to the kind of experiment: Binding affinity to 5HT3 receptor.

The target in experiment [6] is T4, Alpha-2C adrenergic receptor (Homo sapiens, UniProt P18825).
T4 sequence (P18825 whole entry): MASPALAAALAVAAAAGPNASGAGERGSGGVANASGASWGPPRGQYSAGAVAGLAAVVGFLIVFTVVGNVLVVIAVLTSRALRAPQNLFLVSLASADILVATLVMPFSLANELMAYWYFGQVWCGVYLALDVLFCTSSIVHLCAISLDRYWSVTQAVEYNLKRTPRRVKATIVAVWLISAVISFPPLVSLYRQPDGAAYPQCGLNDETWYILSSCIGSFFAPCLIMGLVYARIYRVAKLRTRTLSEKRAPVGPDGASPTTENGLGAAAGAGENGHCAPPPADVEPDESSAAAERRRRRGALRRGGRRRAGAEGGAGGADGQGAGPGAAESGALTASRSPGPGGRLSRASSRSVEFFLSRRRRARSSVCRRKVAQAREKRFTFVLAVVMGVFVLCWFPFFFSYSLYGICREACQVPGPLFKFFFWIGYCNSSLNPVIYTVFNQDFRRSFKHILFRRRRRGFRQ
Briefly: Binding affinity to adrenergic Alpha-2C receptor.

Experiment [7] deals with Kappa-type opioid receptor (Homo sapiens, UniProt P41145). Briefly: Binding affinity to […] opioid receptor.
Sequence of Kappa-type opioid receptor (P41145 whole entry): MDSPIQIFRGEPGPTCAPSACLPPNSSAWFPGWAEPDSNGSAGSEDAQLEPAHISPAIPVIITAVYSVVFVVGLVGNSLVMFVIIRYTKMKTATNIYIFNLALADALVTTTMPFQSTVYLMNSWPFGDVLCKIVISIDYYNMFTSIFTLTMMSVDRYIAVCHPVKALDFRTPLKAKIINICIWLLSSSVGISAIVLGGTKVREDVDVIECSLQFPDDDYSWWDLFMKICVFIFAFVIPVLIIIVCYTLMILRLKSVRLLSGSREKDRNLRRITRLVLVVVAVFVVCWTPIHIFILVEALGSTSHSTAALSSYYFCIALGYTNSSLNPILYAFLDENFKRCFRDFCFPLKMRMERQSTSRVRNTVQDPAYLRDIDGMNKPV
The target in another experiment is D(1B) dopamine receptor (Homo sapiens, UniProt P21918). As to the kind of experiment: Binding affinity to dopamine D5 receptor.
Sequence of D(1B) dopamine receptor (P21918 whole entry): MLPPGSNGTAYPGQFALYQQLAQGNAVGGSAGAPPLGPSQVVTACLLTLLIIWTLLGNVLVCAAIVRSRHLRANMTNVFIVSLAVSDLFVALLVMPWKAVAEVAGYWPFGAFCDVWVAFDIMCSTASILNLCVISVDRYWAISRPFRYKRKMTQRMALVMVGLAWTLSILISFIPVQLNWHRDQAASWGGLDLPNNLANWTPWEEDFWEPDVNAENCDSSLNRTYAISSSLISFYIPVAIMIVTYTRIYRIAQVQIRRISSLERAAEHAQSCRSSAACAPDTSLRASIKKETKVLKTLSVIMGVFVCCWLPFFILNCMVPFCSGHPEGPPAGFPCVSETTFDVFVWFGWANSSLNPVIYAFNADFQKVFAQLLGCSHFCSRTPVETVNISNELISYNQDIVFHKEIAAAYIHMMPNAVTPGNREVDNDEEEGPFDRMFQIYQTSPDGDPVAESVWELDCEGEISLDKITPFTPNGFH
The target of experiment [8] is T5, Alpha-2B adrenergic receptor (Homo sapiens, UniProt P18089).
T5 sequence (P18089 whole entry): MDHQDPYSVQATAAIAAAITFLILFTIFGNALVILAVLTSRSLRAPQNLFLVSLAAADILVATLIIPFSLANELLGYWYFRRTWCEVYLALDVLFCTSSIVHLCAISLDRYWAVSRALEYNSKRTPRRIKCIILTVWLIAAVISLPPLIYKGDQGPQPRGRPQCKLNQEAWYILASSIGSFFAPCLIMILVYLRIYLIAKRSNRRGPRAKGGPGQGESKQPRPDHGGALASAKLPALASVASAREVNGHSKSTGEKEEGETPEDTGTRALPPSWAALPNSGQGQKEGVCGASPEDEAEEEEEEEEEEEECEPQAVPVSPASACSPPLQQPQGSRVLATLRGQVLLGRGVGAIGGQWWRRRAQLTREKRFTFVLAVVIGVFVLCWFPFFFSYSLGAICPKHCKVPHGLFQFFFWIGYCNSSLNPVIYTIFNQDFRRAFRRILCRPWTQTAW
As to the kind of experiment: Binding affinity to adrenergic alpha2B receptor.

In the next experiment the target is D(3) dopamine receptor (Homo sapiens, UniProt P35462). As to the kind of experiment: Binding affinity to dopamine D3 receptor.
Sequence of D(3) dopamine receptor (P35462 whole entry): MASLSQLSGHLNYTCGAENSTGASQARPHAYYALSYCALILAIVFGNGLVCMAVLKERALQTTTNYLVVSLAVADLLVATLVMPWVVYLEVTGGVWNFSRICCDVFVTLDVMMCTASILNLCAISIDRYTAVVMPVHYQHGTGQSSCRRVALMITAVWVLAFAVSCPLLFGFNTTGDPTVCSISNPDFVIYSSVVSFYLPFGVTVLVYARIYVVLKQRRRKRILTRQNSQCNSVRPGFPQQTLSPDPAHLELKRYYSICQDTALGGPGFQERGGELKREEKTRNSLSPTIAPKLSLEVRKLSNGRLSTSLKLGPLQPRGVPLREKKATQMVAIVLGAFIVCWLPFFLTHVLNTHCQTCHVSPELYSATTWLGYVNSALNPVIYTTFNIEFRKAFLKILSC
For experiment [9], the target named is T1, D(1A) dopamine receptor. Briefly: Binding affinity to dopamine D1 receptor.
Experiment [10] concerns the target 5-hydroxytryptamine receptor 7 (Homo sapiens, UniProt P34969). As to the kind of experiment: Binding affinity to 5HT7 receptor.
The target of experiment [11] is T6, Alpha-1A adrenergic receptor (Homo sapiens, UniProt P35348).
T6 sequence (P35348 whole entry): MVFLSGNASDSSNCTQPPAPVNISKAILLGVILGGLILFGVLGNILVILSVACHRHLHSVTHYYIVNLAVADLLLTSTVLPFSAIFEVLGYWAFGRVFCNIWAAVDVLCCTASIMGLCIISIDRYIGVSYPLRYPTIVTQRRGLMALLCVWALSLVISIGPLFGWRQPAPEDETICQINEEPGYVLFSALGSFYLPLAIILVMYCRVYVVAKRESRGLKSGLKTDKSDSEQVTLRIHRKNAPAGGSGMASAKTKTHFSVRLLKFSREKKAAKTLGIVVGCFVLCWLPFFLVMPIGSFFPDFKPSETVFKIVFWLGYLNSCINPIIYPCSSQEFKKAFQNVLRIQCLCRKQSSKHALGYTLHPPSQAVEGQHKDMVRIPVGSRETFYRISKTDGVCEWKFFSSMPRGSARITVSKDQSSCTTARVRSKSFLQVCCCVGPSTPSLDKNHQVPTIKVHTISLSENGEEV
As to the kind of experiment: Binding affinity to adrenergic alpha1A receptor.

A further experiment addresses T7, D(4) dopamine receptor (Homo sapiens, UniProt P21917).
T7 sequence (P21917 whole entry): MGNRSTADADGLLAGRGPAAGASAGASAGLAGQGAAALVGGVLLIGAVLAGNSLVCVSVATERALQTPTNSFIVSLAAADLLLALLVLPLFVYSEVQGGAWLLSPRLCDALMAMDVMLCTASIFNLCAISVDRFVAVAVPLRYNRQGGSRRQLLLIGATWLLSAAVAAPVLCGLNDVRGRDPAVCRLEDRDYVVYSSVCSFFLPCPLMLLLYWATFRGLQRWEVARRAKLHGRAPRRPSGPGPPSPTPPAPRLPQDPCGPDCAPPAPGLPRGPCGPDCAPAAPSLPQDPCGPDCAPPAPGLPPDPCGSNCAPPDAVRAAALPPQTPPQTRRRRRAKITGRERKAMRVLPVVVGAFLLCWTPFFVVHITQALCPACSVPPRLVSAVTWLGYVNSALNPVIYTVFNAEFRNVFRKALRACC
Briefly: Binding affinity to dopamine D4 receptor.

T1 sequence (P21728 whole entry): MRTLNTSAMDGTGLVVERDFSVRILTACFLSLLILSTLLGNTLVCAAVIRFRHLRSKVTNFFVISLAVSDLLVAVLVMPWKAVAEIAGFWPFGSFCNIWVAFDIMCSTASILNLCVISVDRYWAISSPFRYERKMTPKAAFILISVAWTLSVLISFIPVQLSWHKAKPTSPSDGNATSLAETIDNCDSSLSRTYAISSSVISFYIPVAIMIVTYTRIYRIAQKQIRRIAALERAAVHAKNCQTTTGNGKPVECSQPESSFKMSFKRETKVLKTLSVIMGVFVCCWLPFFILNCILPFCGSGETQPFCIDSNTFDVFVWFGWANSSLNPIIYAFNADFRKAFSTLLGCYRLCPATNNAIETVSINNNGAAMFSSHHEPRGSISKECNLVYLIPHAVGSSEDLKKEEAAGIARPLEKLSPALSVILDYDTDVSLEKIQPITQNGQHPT
Sequence of 5-hydroxytryptamine receptor 7 (P34969 whole entry): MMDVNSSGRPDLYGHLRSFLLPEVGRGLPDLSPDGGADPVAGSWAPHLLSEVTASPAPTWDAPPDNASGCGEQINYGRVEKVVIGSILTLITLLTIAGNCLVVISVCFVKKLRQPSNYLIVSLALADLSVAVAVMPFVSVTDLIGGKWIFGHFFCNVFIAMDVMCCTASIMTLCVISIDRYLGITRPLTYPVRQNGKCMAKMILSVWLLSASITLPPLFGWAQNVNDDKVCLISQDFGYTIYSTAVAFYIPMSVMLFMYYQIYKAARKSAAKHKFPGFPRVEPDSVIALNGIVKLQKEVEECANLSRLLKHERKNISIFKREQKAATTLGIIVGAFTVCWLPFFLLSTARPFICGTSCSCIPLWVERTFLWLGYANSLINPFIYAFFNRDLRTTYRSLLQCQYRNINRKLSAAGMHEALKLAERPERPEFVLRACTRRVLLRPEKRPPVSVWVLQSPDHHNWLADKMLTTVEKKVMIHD

A word on the Ki: it is a measure of affinity in units of concentration, obtained from inhibition or displacement. The low end stands for tighter binding, the high end for weaker binding. For `Oc1ccc2c(c1O)CC[C@@H]1CCNC[C@@H]21` (relative stereo), in the experiment listed under Sus scrofa, the Selectivity Index came out at 0.8. Further, the results for the Ki in experiment [1] and in experiment [2] were 0.67 µM and 0.85 µM, respectively.

As a reminder, the EC50 is the midpoint of the concentration-response curve. Take `Oc1ccc2c(c1O)C[C@@H](c1ccccc1)[C@@H]1CCNC[C@@H]21`: on D(1A) dopamine receptor [3], the half-maximal effective concentration (EC50) was determined as 0.00064 µM. For the same molecule, the inhibition constant (Ki) in experiment [1] is 0.44 µM; in experiment [4], 0.0035 µM; in [5] it was 0.87 µM; in [6], 0.0011 µM; in experiment [7] it was 0.82 µM; at D(1B) dopamine receptor, 0.0028 µM. Further, the inhibition constant Ki in [8] was determined as 0.0064 µM; at D(3) dopamine receptor, 0.13 µM; in [2], 0.006 µM; at D(1A) dopamine receptor [9], 0.018 µM; in [10] it was 0.22 µM; in experiment [11], 0.34 µM. On D(4) dopamine receptor, this molecule yielded an inhibition constant Ki of 2.65 µM.

For `CN1CCc2cc(Cl)c(O)cc2[C@@H](c2ccccc2)C1` [SCH-23390], in [2], affinity was put at a Ki of 0.00079 µM.

On to `Oc1ccc2c(c1O)CC[C@@H]1CCNC[C@H]21` (relative stereo), for which the Selectivity Index in the experiment listed under Sus scrofa is 0.4. The Ki in experiment [1] amounted to 2.8 µM; in experiment [2] it was 6.8 µM.
